Rows were chosen to be rich in hits. Some 9.4% of all compounds tested hit in one or more screens of this group.
Mdm2-MdmX inh – inhibitors of human Mdm2-MdmX association, primary screen, cell-based, luminescence, split luciferase, SaOS-2, uHTS | Protein Mdm4 (Homo sapiens) + E3 ubiquitin-protein ligase Mdm2 (Homo sapiens), … | SaOS-2 split-luciferase Mdm2/MdmX complementation | inhibition, % at 8 µM | 330,000 compounds, 3% hits | AID 485346, 2010;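 active = inhibition of at least 50% at 8 µM in the primary screen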
Beta apoptosis – inhibitors of cytokine-induced beta cell apoptosis, primary screen, luminescence. 300,000 compounds, 0.8% hits. protection from apoptosis, % (concentration not given with the values). AID 435005, 2010. INS-1E cytokine-induced death, ATP luminescence, 48 h; percent of positive-control rescue, neutral wells zero;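 active = Every replicate reaches about 75%, or at least half do and their mean reaches it too, limit read from the data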;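 also: 0% = cytokine-treated negative control wells and 100% = positive control rescue; higher means more ATP so stronger rescue from cytokine killing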
T cruzi inh – inhibitors of intracellular T. cruzi growth, primary screen, luminescence, NIH3T3 host cells; T. cruzi beta-gal in NIH3T3, 90 h; inhibition, % (concentration not given with the values); 300,000 compounds, 1.4% hits; AID 1885, 2009;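 active = mean inhibition across valid replicates above about 55%, limit read from the data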;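 also: signal also drops with host cell toxicity which is not excluded here; 0% = plate median of DMSO wells and 100% = zero luminescence signal; higher percent means less beta-gal luminescence so fewer parasites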
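System: Mouse NIH/3T3 fibroblasts infected with β-gal-expressing T. cruzi Tulahuen C4 | Quantity: NIH/3T3 cells, 5,000 per well | Reagent: 5000 reporter trypomastigotes per well | Dosing: Compound pinned at 50 nL/well, DMSO | Schedule: 3 h host attachment, then at least 90 h co-culture | Detection: GalScreen luminescence, 60 min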
Lmaj promast – Leishmania major promastigote growth inhibition, primary screen; AID 1063, 2008; Leishmania major promastigotes, resazurin fluorescence viability; inhibition, % at 10 µM; 200,000 compounds, 9% hits; in the data active = inhibition above about 50%;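 also: promastigotes grown with compound for 44 hours at 28 °C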
CSC inhib – cancer stem cell viability inhibitors, primary screen, luminescence; cancer stem cell-like cells viability; 300,000 compounds, 1.1% hits; inhibition, % at 7.5 µM; in the data active = inhibition above about 75%; tested in HMLE shEcad cells
SKKanGAS inh – S. pyogenes SKKanGAS growth inhibitors in kanamycin, primary screen, streptokinase expression inhibitor project, SKKanGAS strain, BacTiter-Glo luminescence; 6 h; inhibition, % at 7.5 µM; 300,000 compounds, 1.3% hits; AID 1662, 2009;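 active = mean replicate score, as percent of positive control median, at least 50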;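 also: strain carries kanamycin resistance gene driven by streptokinase promoter and grows in 40 µg/ml kanamycin; loss of luminescence reflects streptokinase promoter inhibition or plain growth inhibition; 0% = median of DMSO wells and 100% = positive control at its reference dose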
The depositor's hits bear a star; ? = inconclusive; . = no result given.

SMILES	Mdm2-MdmX inh	Beta apoptosis	T cruzi inh	Lmaj promast	CSC inhib	SKKanGAS inh
COc1ccc(NC(=O)CN(C)C(=O)c2sc3ccccc3c2Cl)cc1	-13.0	.	-10.1	.	18.7	-9.3
CCOC(=O)/C(=N\Nc1ccccc1Cl)N1CCN(c2ccccc2OC)CC1	11.4	2.8	67.2*	-0.3	40.5	?
COc1ccc(CC(=O)OCC(=O)NCc2ccccc2Cl)cc1OC	-11.3	-3.2	-8.4	-8.7	-6.5	4.4
Cn1c(=NC(=O)C2=NNC(=O)CC2)sc2ccccc21	21.1	-8.2	-2.8	-8.5	-12.2	-7.0
Cn1c(CC(=O)Nc2ccc(F)cc2)c(Sc2ccccc2)c2ccccc21	9.1	-10.0	46.3	-1.4	8.3	8.8
O=C(Nc1ccc(Cc2ccncc2)cc1)c1ccc(S(=O)(=O)N2CCCC2)cc1	1.0	.	36.9	98.7*	.	0.2
COc1ccc2nc(NC(=O)CSc3nc(C)cc(C)n3)sc2c1	-12.0	1.6	2.4	51.1*	7.5	6.0
CC(C)(C)CN1CCNC(=O)C1CC(=O)NCCN1CCCc2ccccc21 (stereo unspecified)	10.5	-6.0	-7.6	-0.1	4.5	9.0
O=C(c1ccc(Cl)cc1)c1cnc(Nc2ccccc2Cl)s1	-109.4	3.5	21.3	-0.4	15.2	75.3*
CCC(C(=O)OCC(=O)Nc1ccc(Cl)c(S(=O)(=O)N(C)C)c1)c1ccccc1 (stereo unspecified)	0.1	.	-34.0	61.5*	-17.8	-1.8
O=C1CC(c2ccc(F)cc2)CC2=C1C=Nc1ccccc1N2 (stereo unspecified)	31.7	-2.8	3.3	42.3	103.1*	4.8
CC(C)c1ccc(N(C(=O)c2ccc3c(c2)OCO3)C2C=CS(=O)(=O)C2)cc1 (stereo unspecified)	19.9	0.0	0.9	.	-5.5	3.9
COc1ccc(NC(=O)COc2ccc(C(=O)NC3CCCc4ccccc43)cc2OC)cc1 (stereo unspecified)	16.3	-1.0	-8.2	-5.0	-1.8	1.2
CN1/C(=C\C=C(/C#N)C(=O)Nc2ccc(Cl)cc2)C(C)(C)c2ccccc21	3.9	4.5	5.7	87.5*	6.6	-1.5
COc1ccc(-n2c(Cc3cccn3C)nnc2SCC(=O)N2CCCc3ccccc32)cc1	12.2	-1.4	12.3	63.2*	7.0	6.8
COc1ccc(NS(=O)(=O)c2ccc(C)c(NC(=O)NC3CCCCC3)c2)cc1	16.3	-5.1	2.9	99.3*	-7.4	11.3
CC1=C(C(N)=O)C(c2ccccc2F)n2nc(CCCO)nc2N1 (stereo unspecified)	5.2	.	-8.5	.	-11.3	-2.2
Fc1ccc(Nc2nc(N/N=C/c3ccco3)nc(N3CCCCC3)n2)cc1	31.1	8.0	60.4*	82.5*	4.5	67.5*
CC(NC(=O)/C(C#N)=C/c1ccco1)c1ccccc1 (stereo unspecified)	-20.8	-7.1	-3.4	.	-0.9	3.1
CCOc1cc(/C=C(/NC(C)=O)C(=O)O)cc(Cl)c1OCc1ccc(Br)cc1	-18.3	-5.2	0.7	.	1.4	-8.0
COc1ccc(C2C(C#N)=C(N)Oc3cc(O)ccc32)cc1Cl (stereo unspecified)	24.9	6.6	7.1	.	10.5	8.6
CC(=O)Nc1sc(N/N=C/c2ccccc2)nc1-c1ccc(C)cc1	-12.5	-3.2	-8.4	.	-5.0	3.9
CCCCN(CC)C(=O)c1cc2c(=O)[nH]c3ccc(C)cc3c2s1	41.9	7.4	14.7	.	8.9	21.2
Cc1cc(Cl)ccc1OC(C)C(=O)N1CCCN(C(=O)C(C)Oc2ccc(Cl)cc2C)CC1 (stereo unspecified)	25.2	10.2	38.2	99.5*	.	5.7
CN(Cc1ccccc1F)C(=O)CNC(=O)Cc1cccc2ccccc12	21.4	-8.4	4.3	.	-19.3	1.2
SMILES	Mdm2-MdmX inh	Beta apoptosis	T cruzi inh	Lmaj promast	CSC inhib	SKKanGAS inh
C=CCc1ccc(OCCCN2CCCC(C)C2)c(OC)c1 (stereo unspecified)	-7.3	.	30.4	99.6*	0.9	-1.6
OC(CCCCN1CCCCC1)c1ccccc1 (stereo unspecified)	-6.7	-5.1	2.3	53.8*	-16.5	-0.3
COCCN1C=C(C(=O)OC)C(c2cc(Br)c(OC)c(OC)c2)C(C(=O)OC)=C1	17.8	-2.7	26.9	99.9*	-3.1	-4.8
CCOC(=O)c1cc[n+](CC(=O)c2ccc(F)cc2)cc1	-35.2	-2.5	-2.6	-5.0	-34.2	-6.0
COc1ccc(-c2ncncc2-c2ccc(OC)c(OC)c2)c(O)c1	29.4	-9.4	-7.7	.	-3.5	2.5
CCN1C(c2ccccc2)=C(c2ccccc2)S/C1=C\C=C1/SC(=S)N(C)C1=O	19.3	.	21.5	8.1	.	11.4
Cc1nn(-c2ccccc2)c(C)c1C(=O)OCC(=O)N1c2ccccc2NC(=O)C1(C)C	34.8	-1.2	6.1	87.8*	1.1	4.8
COc1ccc(N2CCN(C(=O)C(C)(C)Oc3ccc(Cl)cc3)CC2)cc1	5.6	-3.8	25.9	98.2*	-4.8	3.7
CC1Cc2ccccc2N1S(=O)(=O)c1cnc(Cl)c(Cl)c1 (stereo unspecified)	30.2	-3.4	-0.7	.	0.4	10.9
CCCn1c(N)c(N2CCCCC2)c(=O)n(CC(=O)Nc2cccc(S(=O)(=O)N(C)C)c2)c1=O	27.0	-0.6	.	.	-21.6	.
NC(N)=Nc1nc(CCN2C(=O)c3ccccc3C2=O)cs1	13.9	5.0	-4.7	9.0	-4.3	0.2
CCOC(=O)c1ccc(NCCOC)c([N+](=O)[O-])c1	-55.0	2.8	-10.2	-4.6	-9.3	-6.9
CCn1cc(CN2CCCC(C(=O)c3ccc(-c4ccccc4)cc3)C2)cn1 (stereo unspecified)	34.9	.	65.0*	85.7*	24.7	8.0
Cc1nn(C)cc1CNCc1ccc(OCC(O)CN(C)Cc2ccccc2)cc1 (stereo unspecified)	6.9	4.1	15.3	86.5*	-6.7	7.5
CC(C)c1ccc2c(c1)C(c1ccc(N3CCOCC3)cc1)=NNC(c1cccs1)=N2	19.1	12.8	?	82.6*	-11.1	45.3
CN(C)CCCNS(=O)(=O)c1ccc(NC2CCCCCC2)c([N+](=O)[O-])c1	45.6	84.8*	46.1	.	0.2	3.5
Cc1ccc(-c2cn(-c3ccccc3)c(SCC(=O)NC3CCS(=O)(=O)C3)n2)cc1C (stereo unspecified)	-48.1	-5.0	-3.3	85.5*	1.7	19.4
CC1(c2ccccc2)NC(=O)N(CC(=O)Nc2ccc(C(N)=O)cc2)C1=O (stereo unspecified)	10.0	0.4	-19.5	.	-16.1	-1.6
CCc1ccc(Nc2nnc(SCC(=O)N(C)CC(=O)Nc3ccccc3CC)s2)cc1	12.7	-5.1	6.7	73.5*	7.2	-6.0
Cc1ccc(CC(=O)Nc2ccccc2-c2ccccc2)cc1C	23.8	-1.9	25.9	70.0*	46.7	4.3
